Each structure is given as a SMILES string. ≈ marks a conversion by molar mass, not a printed value. Calls of active or inactive are those of the source. No cut-off for these calls is given here.

Broadly, the MIC is the lowest concentration found to suppress growth. Low readings indicate greater potency, high ones weaker potency.

For test [1], the system named is Cryptococcus neoformans. The experiment in a line: Antimicrobial activity against Cryptococcus neoformans ATCC 90112 after 24 hrs. The test is classed as functional. The note with it: ATCC 90112, 24 h. Summed up: (§1)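 Yeast MIC by serial doubling dilution. Compounds were dissolved in acetone at a 5 mg/mL starting concentration into sterile-water wells. Inoculum was 1 × 10⁶ CFU/mL at 37 °C for 24 h plus a further 24 h. Then 0.2 mg/mL p-iodonitrotetrazolium violet was added and colour read after 24 h. MIC was the lowest concentration showing no growth. Acetone and amphotericin B (starting 0.01 mg/mL) served as controls. At least triplicate, on consecutive days.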

The subject of a further test is Klebsiella pneumoniae. The experiment in a line: Antimicrobial activity against Klebsiella pneumoniae ATCC 13831 after 6 hrs. The test is classed as functional. The settings on record: ATCC 13831, 6 h. Summed up:
(§2)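 Broth microdilution MIC. Compounds were dissolved in acetone at a 5 mg/mL starting concentration, added to wells containing sterile water, then serially doubled down. Inoculum was 1 × 10⁶ CFU/mL, incubated 37 °C for 24 h. Then 0.2 mg/mL p-iodonitrotetrazolium violet was added and colour read after 6 h. MIC was the lowest concentration without growth. Acetone and ciprofloxacin (starting 0.01 mg/mL) served as controls. At least triplicate, on consecutive days.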

The test system of a further test is Candida albicans. The experiment in a line: Antimicrobial activity against Candida albicans ATCC 10231 after 24 hrs. The test is classed as functional. The settings on record: ATCC 10231, 24 h. Summed up:
as §1

In another test the test system is Bacillus cereus. The experiment in a line: Antimicrobial activity against Bacillus cereus ATCC 11778 after 6 hrs. The test is classed as functional. The settings on record: ATCC 11778, 6 h. The gist of the method: as §2
For test [2], the system named is Escherichia coli. The experiment in a line: Antimicrobial activity against Escherichia coli ATCC 8739 after 6 hrs. The test is classed as functional. The note with it: ATCC 8739, 6 h. The gist of the method: as §2
For test [3], the system named is Staphylococcus aureus. The experiment in a line: Antimicrobial activity against Staphylococcus aureus ATCC 6538 after 6 hrs. The test is classed as functional. The note with it: ATCC 6538, 6 h. Summed up:
as §2

Test [4] relates to Escherichia coli. The experiment in a line: Antimicrobial activity against Escherichia coli ATCC 8739 at 1250 ug/mL after 6 hrs. The test is classed as functional, organism-based.
Test [5] deals with Cryptococcus neoformans. The experiment in a line: Antimicrobial activity against Cryptococcus neoformans ATCC 90112 at 1250 ug/mL after 24 hrs. The test is classed as functional, organism-based.
Test [6] relates to Staphylococcus aureus. The experiment in a line: Antimicrobial activity against Staphylococcus aureus ATCC 6538 at 1250 ug/mL after 6 hrs. The test is classed as functional, organism-based.

Consider `COc1ccc2[nH]cc(-c3ccccc3)c2c1`, for which the MIC was found to be 235 µg/mL (≈ 1050 µM) against Cryptococcus neoformans [1]; 313 µg/mL (≈ 1400 µM) with Klebsiella pneumoniae; 78 µg/mL (≈ 349 µM) in the test with Candida albicans; 15.6 µg/mL (≈ 69.9 µM) against Bacillus cereus; 625 µg/mL (≈ 2800 µM) in the test on Escherichia coli [2]; 39.1 µg/mL (≈ 175 µM) in the test with Staphylococcus aureus [3].
In the case of `COc1ccc2[nH]cc(-c3ccccc3C)c2c1`, the minimal inhibitory concentration (MIC) against Cryptococcus neoformans [1] worked out at 625 µg/mL (≈ 2630 µM); in the test on Klebsiella pneumoniae, 313 µg/mL (≈ 1320 µM); in the test with Candida albicans, 117 µg/mL (≈ 493 µM); against Bacillus cereus, 19.5 µg/mL (≈ 82.2 µM); in the test on Escherichia coli [2] it was 313 µg/mL (≈ 1320 µM); against Staphylococcus aureus [3] it was 29.3 µg/mL (≈ 123 µM).
Regarding `COc1ccc(-c2c[nH]c3ccccc23)cc1`, the result with Escherichia coli [4] was inactive. Also, the MIC was found to be 78 µg/mL (≈ 349 µM) against Cryptococcus neoformans [1]; 208 µg/mL (≈ 932 µM) in the test with Klebsiella pneumoniae; 156 µg/mL (≈ 699 µM) against Candida albicans; 625 µg/mL (≈ 2800 µM) in the test on Bacillus cereus; 469 µg/mL (≈ 2100 µM) against Staphylococcus aureus [3].
As to `c1ccc(-c2cc3ccccc3[nH]2)cc1` [2-PHENYL-1H-INDOLE], the minimal inhibitory concentration (MIC) against Cryptococcus neoformans [1] was found to be 625 µg/mL (≈ 3230 µM); against Klebsiella pneumoniae it was 313 µg/mL (≈ 1620 µM); in the test on Candida albicans, 156 µg/mL (≈ 807 µM); against Bacillus cereus it was 625 µg/mL (≈ 3230 µM); in the test on Escherichia coli [2], 1250 µg/mL (≈ 6470 µM); in the test on Staphylococcus aureus [3] it was 469 µg/mL (≈ 2430 µM).
Turning to `COc1ccc2[nH]cc(-c3ccccc3C=O)c2c1`, the MIC in the test with Cryptococcus neoformans [1] is 313 µg/mL (≈ 1250 µM); with Klebsiella pneumoniae, 313 µg/mL (≈ 1250 µM); against Candida albicans, 156 µg/mL (≈ 621 µM); in the test with Bacillus cereus it was 78 µg/mL (≈ 310 µM); with Escherichia coli [2], 235 µg/mL (≈ 935 µM); with Staphylococcus aureus [3], 156 µg/mL (≈ 621 µM).
On to `COc1ccc(-c2c[nH]c3ccc(OC)cc23)cc1`, for which the minimum inhibitory concentration (MIC) against Cryptococcus neoformans [1] came to 29.3 µg/mL (≈ 116 µM); against Klebsiella pneumoniae it was 261 µg/mL (≈ 1030 µM); against Candida albicans it was 156 µg/mL (≈ 616 µM); against Bacillus cereus it was 156 µg/mL (≈ 616 µM); with Escherichia coli [2], 521 µg/mL (≈ 2060 µM); in the test with Staphylococcus aureus [3], 313 µg/mL (≈ 1240 µM).
As for `COc1cc(-c2cc3ccccc3[nH]2)cc(OC)c1OC`, the minimal inhibitory concentration (MIC) with Cryptococcus neoformans [1] was 313 µg/mL (≈ 1100 µM); in the test with Klebsiella pneumoniae it was 391 µg/mL (≈ 1380 µM); against Candida albicans, 117 µg/mL (≈ 413 µM); in the test on Bacillus cereus, 20 µg/mL (≈ 70.6 µM); against Escherichia coli [2], 313 µg/mL (≈ 1100 µM); against Staphylococcus aureus [3], 469 µg/mL (≈ 1660 µM).
For `COc1ccc2[nH]c(-c3cc(OC)c(OC)c(OC)c3)cc2c1`, the minimal inhibitory concentration (MIC) turned out to be 32.5 µg/mL (≈ 104 µM) in the test on Cryptococcus neoformans [1]; 313 µg/mL (≈ 999 µM) with Klebsiella pneumoniae; 156 µg/mL (≈ 498 µM) against Candida albicans; 156 µg/mL (≈ 498 µM) against Bacillus cereus; 625 µg/mL (≈ 1990 µM) against Escherichia coli [2]; 313 µg/mL (≈ 999 µM) against Staphylococcus aureus [3].
For `COc1ccc(-c2cc3ccccc3[nH]2)cc1`, the MIC is 58.5 µg/mL (≈ 262 µM) with Cryptococcus neoformans [1]; 313 µg/mL (≈ 1400 µM) with Klebsiella pneumoniae; 156 µg/mL (≈ 699 µM) in the test with Candida albicans; 156 µg/mL (≈ 699 µM) against Bacillus cereus; 625 µg/mL (≈ 2800 µM) in the test on Escherichia coli [2]; 635 µg/mL (≈ 2840 µM) against Staphylococcus aureus [3].
In the case of `COc1ccc(-c2cc3cc(OC)ccc3[nH]2)cc1`, the result in the test with Escherichia coli [4] was inactive. Moreover, the minimal inhibitory concentration (MIC) against Klebsiella pneumoniae turned out to be 313 µg/mL (≈ 1240 µM); in the test on Candida albicans, 235 µg/mL (≈ 928 µM); against Bacillus cereus, 313 µg/mL (≈ 1240 µM); against Staphylococcus aureus [3], 625 µg/mL (≈ 2470 µM).
`COc1ccc2[nH]c(-c3ccccc3C)cc2c1`: the minimum inhibitory concentration (MIC) against Klebsiella pneumoniae turned out to be 313 µg/mL (≈ 1320 µM); in the test on Candida albicans, 313 µg/mL (≈ 1320 µM); against Bacillus cereus it was 156 µg/mL (≈ 657 µM); against Escherichia coli [2] it was 468 µg/mL (≈ 1970 µM); in the test on Staphylococcus aureus [3], 235 µg/mL (≈ 990 µM).
On to `COc1ccc2[nH]c(-c3ccccc3)cc2c1`, for which the outcome with Escherichia coli [4] and with Cryptococcus neoformans [5] was inactive. Moreover, the MIC was 469 µg/mL (≈ 2100 µM) with Klebsiella pneumoniae, 469 µg/mL (≈ 2100 µM) in the test with Candida albicans, 3.9 µg/mL (≈ 17.5 µM) in the test with Bacillus cereus and 156 µg/mL (≈ 699 µM) in the test on Staphylococcus aureus [3].
With `c1ccc(-c2c[nH]c3ccccc23)cc1` [3-PHENYLINDOLE], the minimal inhibitory concentration (MIC) against Cryptococcus neoformans [1] amounted to 65.1 µg/mL (≈ 337 µM); in the test with Klebsiella pneumoniae it was 469 µg/mL (≈ 2430 µM); against Candida albicans it was 19.5 µg/mL (≈ 101 µM); against Bacillus cereus it was 19.5 µg/mL (≈ 101 µM); against Escherichia coli [2] it was 156 µg/mL (≈ 807 µM); in the test with Staphylococcus aureus [3], 39 µg/mL (≈ 202 µM).
For `COc1cc(-c2c[nH]c3ccccc23)c(OC)cc1Br`, the MIC in the test on Cryptococcus neoformans [1] was found to be 261 µg/mL (≈ 786 µM); against Klebsiella pneumoniae, 313 µg/mL (≈ 942 µM); in the test on Candida albicans, 156 µg/mL (≈ 470 µM); against Bacillus cereus it was 235 µg/mL (≈ 707 µM); in the test with Escherichia coli [2], 469 µg/mL (≈ 1410 µM); with Staphylococcus aureus [3] it was 156 µg/mL (≈ 470 µM).
For `COc1cc(-c2c[nH]c3ccccc23)cc(OC)c1OC`, the MIC in the test with Cryptococcus neoformans [1] amounted to 29.3 µg/mL (≈ 103 µM); against Klebsiella pneumoniae, 313 µg/mL (≈ 1100 µM); in the test with Candida albicans, 313 µg/mL (≈ 1100 µM); with Bacillus cereus, 235 µg/mL (≈ 829 µM); with Escherichia coli [2], 313 µg/mL (≈ 1100 µM). Besides, in the test on Staphylococcus aureus [6], the result was inactive.
For the compound `COc1ccc2[nH]cc(-c3cc(OC)c(OC)c(OC)c3)c2c1`, the MIC in the test on Cryptococcus neoformans [1] was found to be 29.3 µg/mL (≈ 93.5 µM); against Klebsiella pneumoniae it was 313 µg/mL (≈ 999 µM); with Candida albicans, 313 µg/mL (≈ 999 µM); in the test with Bacillus cereus, 156 µg/mL (≈ 498 µM); in the test on Escherichia coli [2], 313 µg/mL (≈ 999 µM); in the test with Staphylococcus aureus [3] it was 313 µg/mL (≈ 999 µM).
In the case of `c1ccc2[nH]c(-c3cccc4ccccc34)cc2c1`, the MIC against Cryptococcus neoformans [1] was 625 µg/mL (≈ 2570 µM); against Klebsiella pneumoniae, 313 µg/mL (≈ 1290 µM); against Candida albicans it was 156 µg/mL (≈ 641 µM); in the test with Bacillus cereus, 625 µg/mL (≈ 2570 µM); with Escherichia coli [2], 938 µg/mL (≈ 3860 µM); in the test with Staphylococcus aureus [3], 625 µg/mL (≈ 2570 µM).
Consider `COc1ccc2[nH]cc(-c3ccccc3C(C)=O)c2c1`, for which the MIC amounted to 39 µg/mL (≈ 147 µM) in the test on Cryptococcus neoformans [1]; 313 µg/mL (≈ 1180 µM) in the test with Klebsiella pneumoniae; 235 µg/mL (≈ 886 µM) against Candida albicans; 156 µg/mL (≈ 588 µM) with Bacillus cereus; 313 µg/mL (≈ 1180 µM) with Escherichia coli [2]; 625 µg/mL (≈ 2360 µM) against Staphylococcus aureus [3].

For the origin of these results see ChEMBL document CHEMBL1155357, “The synthesis of 2- and 3-aryl indoles and 1,3,4,5-tetrahydropyrano[4,3-b]indoles and their antibacterial and antifungal activity” (2009).
